Most compounds without a hit are left out; they make up all but 4.2% or so of the library.
KCC2 mod = KCC2 cotransporter modulators, thallium flux, primary screen, cell-based, HEK293 KCC2, FluoZin-2 fluorescence, MLSMR; hit rate 2.2% among 190,000; B-score of Tl+ flux slope (higher = more flux/activation; lower = inhibition) at 10 µM; Solute carrier family 12 member 5 (Homo sapiens), Q9H2X9; KCC2 cells, thallium flux FluoZin-2 fluorescence;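 active means thallium flux slope and its plate-corrected score both differing from the plate sample mean at a set confidence after two filtering rounds, in either direction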;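 further: slope of fluorescence scaled to starting intensity during 10 to 20 s after thallium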
KCNQ1 block = inhibitors of human KCNQ1 channel, primary screen, cell-based, thallium flux, high-throughput | Potassium voltage-gated channel subfamily KQT member 1 (Homo sapiens), P51787 | hit rate 1.3% among 310,000 | B-score at 10 µM | CHO-K1 KCNQ1, FluxOR thallium flux fluorescence; active compounds read high;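 active means compounds whose thallium flux B-score, printed positive for inhibition, exceeds three library SD while starting fluorescence stays within three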;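 further: channel opened by potassium depolarization with thallium stimulus after 20 min compound exposure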
Mot1-301 SUMO = yeast Mot1-301 growth rescue at high temperature, primary screen, SUMOylation pathway inhibitor project, S. cerevisiae, ATP luminescence, 38.5C; growth rescue, % at 18.8 µM; S. cerevisiae Mot1-301 growth rescue; percent above DMSO median, 100 means doubled; hit rate 1% among 320,000;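 active means every valid replicate shows activation above 250% relative to neutral control wells; inactive means the rest, any valid replicate at or below 250%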;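 further: OY570 slx delta 5 strain wells were the positive control but not used for scaling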
KCNQ1 act = potentiators or activators of KCNQ1 channel, primary screen, cell-based, thallium flux, high-throughput. CHO-K1 KCNQ1, thallium flux FluxOR fluorescence; active compounds read high. B-score at 10 µM. hit rate 0.35% among 310,000. AID 2648, 2010;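 active means fluorescence ratio B-score, a plate-corrected score, at least three library SD, with initial intensity B-score within 5 SD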
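Assay system: CHO-K1 cells stably expressing KCNQ1; Medium: assay buffer with matched DMSO; Also added: K+/Tl+ depolarizing stimulus; Dosing: single dose; Timing: dye 90 min, compound 20 min, room temperature; Measured by: kinetic FluxOR thallium fluorescence, 10-s 1-Hz baseline, 110-s post-stimulus read; Read-out: peak-minus-minimum fluorescence over initial fluorescence, negative-control normalized, B-scored.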
AI-2 QS modul = Vibrio harveyi AI-2 quorum sensing modulators, primary screen, JMH597 strain, luminescence/OD600 ratio; Vibrio harveyi JMH597 AI-2 luminescence/OD600 ratio, 9 h; active compounds read low; strain lacks LuxN and CqsS sensors; 0 = neutral-control median; activity change, % at 7.5 µM; hit rate 0.4% among 300,000; AID 2094, 2009; in the data active means activity change below about -75%, passing the limit was not always enough;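 further: luminescence divided by OD600 gain over 9 h not by final OD600 alone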
hERG protect = hERG rescue from dofetilide block, primary screen, cell-based, CHO-hERG, FluxOR thallium flux, dofetilide IC70. dofetilide IC70 present. Voltage-gated inwardly rectifying potassium channel KCNH2 (Homo sapiens), Q12809. AID 1511, 2009. activation (rescue from dofetilide block), less the hit threshold, % at 10 µM. hit rate 0.51% among 310,000;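 active means activation above the mean of controls blocked by dofetilide plus 5 SD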;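 further: thallium influx through hERG after potassium depolarization seen as dye fluorescence rise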
Yeast Mot1 SUMO = growth restoration of Mot1-301 yeast on galactose, dose response, SUMO pathway inhibitor project, whole organism, S. cerevisiae, ATP luminescence, cherry-picked samples; growth activity, percent, % at 42 µM; shares compounds with Mot1-301 SUMO; S. cerevisiae Mot1-301 galactose growth, 24 h; -100 = growth of slx-deleted rescue strain; 2,300 tested, under 10 active;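 active means Signal drops as the depositor expects, and the fitted half-maximal dose is no more than ten times the top valid tested dose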;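 further: more negative values mean stronger growth rescue toward the control strain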
Numbers without * were called inactive; i = inactive; x = not tested or not shown; + = active, no number.

SMILES	KCC2 mod	KCNQ1 block	Mot1-301 SUMO	KCNQ1 act	AI-2 QS modul	hERG protect	Yeast Mot1 SUMO
COc1cc(C2Sc3ccccc3NC3=C2C(=O)OC3)cc(OC)c1OC (stereo not given)	-0.414	i	-0.2	i	28.5	-13.9	x
CC(SCC(=O)Nc1ccccc1Br)c1nc2ccccc2c(=O)[nH]1 (stereo not given)	x	x	-1.1	x	x	x	x
CCOC(=O)/C(C#N)=C\c1ccc(CC)s1	0.0106	i	+	i	25.9	-2.6	0.3
CCOc1cc(C(N)=O)cc(Cl)c1OCc1ccccc1	-1.94	i	441.6*	i	16.0	-14.1	-0.1
CC1(C(=O)NC(=S)N(CCC#N)c2ccccc2)CC1(Cl)Cl (stereo not given)	0.12	i	-4.6	i	8.4	-8.9	x
Cn1c2c(c(=O)n(C)c1=O)C(C(F)(F)F)(C(F)(F)F)N=C(c1ccccc1Cl)N2	-0.592	i	-23.3	i	21.1	-7.9	x
O=C1COc2ccc(C(=O)COC(=O)c3ncc(Cl)c(Cl)c3Cl)cc2N1	x	i	851.5*	i	x	-8.9	0.4
CCN(CC)C1=C(Cl)C(=O)C(Cl)C12OCCO2 (stereo not given)	0.339	i	0.8	i	1.3	-3.1	x
Cc1ccc2nc(SCC(=O)Nc3cccc(S(N)(=O)=O)c3)[nH]c2c1	-0.704	i	740.8*	i	-0.6	-11.6	0.1
COc1ccc(C(=O)N2CCCN(C)CC2)cc1S(=O)(=O)N(C)Cc1ccccc1	x	x	-12.7	x	x	x	x
CCOCCn1c(-c2ccc(OC)cc2)nc2ccccc21	0.277	i	477.2*	i	25.7	-15.7	0.3
CC(=O)NCCOc1nc(N(C)C)nc(N2CCOCC2)n1	0.65	i	-4.8	i	12.9	-7.9	x
CCCS(=O)(=O)N1CCN(C(=O)c2cccc(OC)c2)CC1	x	i	-1.9	i	5.2	-11.3	x
Cc1ccc(Cc2nc3ccccc3[nH]2)cc1	x	i	-10.4	i	-21.8	-6.5	x
Cc1ccc(C(=O)NCCCNC(=O)c2ccc(C)nc2)cc1	x	i	423.9*	i	20.7	-4.6	-0.1
CCN(CC1COc2ccccc2O1)S(=O)(=O)c1ccc(C)cc1 (stereo not given)	-0.576	i	5.0	i	13.6	-11.9	x
CCNC(=O)CC1SC(=Nc2ccc(C)c([N+](=O)[O-])c2)N(C)C1=O (stereo not given)	x	i	-3.8	i	-5.5	-11.2	x
COc1ccc(C(=O)Nc2ccc(Cl)c(S(=O)(=O)Nc3ccccc3OC)c2)cc1	0.976	i	3.9	i	19.4	-6.0	x
CN1C(=O)c2ccc(NC(=S)NC(=O)C(C)(C)C)cc2C1=O	0.00787	i	439.0*	i	3.0	-1.7	-0.3
CN1CCN(CC(=O)N2c3ccccc3C(=O)Nc3cccnc32)CC1	0.269	i	+	i	2.7	-5.7	0.1
Cc1ccc(C(=O)NCCCN2CCOCC2)cc1	0.657	i	410.4*	i	9.9	-1.7	-0.3
COc1ccc(Cc2nnc(NCCO)[nH]c2=O)cc1	x	i	446.5*	i	33.2	-1.9	-0.2
C=CCn1c(-c2ccc(OC)cc2)nc2ccccc21	x	i	396.4*	i	13.8	-10.5	0.0

Compound activity from PubChem BioAssay.
